{"source": "ChEMBL document CHEMBL1154219", "about": "“New Ras CAAX mimetics: design, synthesis, antiproliferative activity, and RAS prenylation inhibition” (Bioorg Med Chem Lett, 2009)", "key": {"[1]": {"assay": "Antiproliferative activity against HSMC after 72 hrs", "assay_type": "functional", "settings": "Homo sapiens", "summary_of_the_method": "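Human aortic SMCs seeded at 8 × 10⁴ cells per 35 mm dish in DMEM with 10% FCS. After 24 h, switched to 0.4% FCS for 72 h to arrest growth. Then refed with 10% FCS with or without compound (DMSO, final ≤0.5%) for 72 h at 37 °C. Cells trypsinized and counted by Coulter counter. IC50 obtained by linear regression of log concentration versus logit.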"}, "Homo sapiens [2]": {"organism": "Homo sapiens", "assay": "Inhibition of Ras protein protein prenylation in HSMC assessed as unprenylated Ras accumulation at 25 uM after 72 hrs by Western blot analysis", "summary_of_the_method": "(§1)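 Human aortic SMCs seeded at 4 × 10⁵ cells per 60 mm dish. Growth-arrested in 0.4% FCS for 72 h, then exposed to compound in 10% FCS for 72 h at 37 °C (DMSO ≤0.5%). Cells lysed on ice in Tris pH 7.5/NaCl/NP-40 buffer with protease inhibitors; lysates cleared, protein measured by BCA. SDS-PAGE under reducing conditions, anti-Ras immunoblot, ECL detection. Unprenylated Ras seen as the slower-migrating band.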"}, "Homo sapiens [3]": {"organism": "Homo sapiens", "assay": "Inhibition of Ras protein protein prenylation in HSMC assessed as unprenylated Ras accumulation at 50 uM after 72 hrs by Western blot analysis", "summary_of_the_method": "as §1"}, "[4]": {"assay": "Inhibition of Ras protein protein prenylation in HSMC assessed as unprenylated Ras accumulation after 72 hrs by Western blot analysis", "design": "species or system Homo sapiens", "summary_of_the_method": "as §1"}, "Homo sapiens [5]": {"organism": "Homo sapiens", "assay": "Inhibition of Ras protein protein prenylation in HSMC assessed as unprenylated Ras accumulation at 75 uM after 72 hrs by Western blot analysis", "summary_of_the_method": "as §1"}, "Homo sapiens [6]": {"organism": "Homo sapiens", "assay": "Inhibition of Ras protein protein prenylation in HSMC assessed as unprenylated Ras accumulation at 10 uM after 72 hrs by Western blot analysis", "summary_of_the_method": "as §1"}}, "note": "The source made the active and inactive calls. No cut-off for these calls is given here.", "data": [{"compound": "COC(=O)[C@H](CCSC)NC(=O)c1ccc(C(=O)NC[C@H]2COc3ccccc3O2)cc1-c1ccccc1C", "values": [{"measurement": "IC50", "setting": "[1]", "result": 87, "unit": "µM"}]}, {"compound": "COC(=O)[C@H](CC(C)C)NC(=O)c1ccc(C(=O)NC[C@H]2COc3ccccc3O2)cc1-c1ccccc1C", "values": [{"measurement": "IC50", "setting": "[1]", "result": 103, "unit": "µM"}]}, {"compound": "COC(=O)CNC(=O)c1ccc(OC[C@@H]2COc3ccccc3O2)cc1-c1ccccc1C", "values": [{"measurement": "IC50", "setting": "[1]", "result": 0.7, "unit": "µM"}, {"measurement": "inhibition", "setting": "Homo sapiens [2]", "result": "inactive"}, {"measurement": "inhibition", "setting": "Homo sapiens [3]", "result": "inactive"}]}, {"compound": "COC(=O)[C@H](CCSC)NC(=O)c1ccc(OC[C@@H]2COc3ccccc3O2)cc1-c1ccccc1C", "values": [{"measurement": "IC50", "setting": "[1]", "result": 193, "unit": "µM"}]}, {"compound": "COC(=O)[C@H](CCSC)NC(=O)c1ccc(OC[C@H]2COc3ccccc3O2)cc1-c1ccccc1C", "values": [{"measurement": "IC50", "setting": "[4]", "result": 2.8, "unit": "µM"}, {"measurement": "IC50", "setting": "[1]", "result": 6.6, "unit": "µM"}]}, {"compound": "COC(=O)CNC(=O)c1ccc(C(=O)NC[C@H]2COc3ccccc3O2)cc1-c1ccccc1C", "values": [{"measurement": "IC50", "setting": "[1]", "result": 113, "unit": "µM"}]}, {"compound": "COC(=O)CNC(=O)c1ccc(OC[C@@H]2COc3ccccc3O2)cc1-c1ccccc1OC", "values": [{"measurement": "IC50", "setting": "[1]", "result": 35, "unit": "µM"}, {"measurement": "inhibition", "setting": "Homo sapiens [5]", "result": "inactive"}, {"measurement": "inhibition", "setting": "Homo sapiens [3]", "result": "inactive"}]}, {"compound": "COC(=O)[C@H](CCSC)NC(=O)c1ccc(C(=O)NC[C@H]2COc3ccccc3O2)cc1-c1ccccc1OC", "values": [{"measurement": "IC50", "setting": "[1]", "result": 252, "unit": "µM"}]}, {"compound": "COC(=O)[C@H](CC(C)C)NC(=O)c1ccc(OC[C@H]2COc3ccccc3O2)cc1-c1ccccc1C", "values": [{"measurement": "IC50", "setting": "[1]", "result": 3, "unit": "µM"}, {"measurement": "inhibition", "setting": "Homo sapiens [6]", "result": "inactive"}, {"measurement": "inhibition", "setting": "Homo sapiens [3]", "result": "inactive"}]}, {"compound": "COC(=O)[C@H](CC(C)C)NC(=O)c1ccc(OC[C@@H]2COc3ccccc3O2)cc1-c1ccccc1C", "values": [{"measurement": "IC50", "setting": "[1]", "result": 5.2, "unit": "µM"}, {"measurement": "inhibition", "setting": "Homo sapiens [2]", "result": "inactive"}, {"measurement": "inhibition", "setting": "Homo sapiens [3]", "result": "inactive"}]}, {"compound": "COC(=O)[C@H](CCSC)NC(=O)c1ccc(C(=O)NC[C@@H]2COc3ccccc3O2)cc1-c1ccccc1C", "values": [{"measurement": "IC50", "setting": "[1]", "result": 533, "unit": "µM"}]}, {"compound": "COC(=O)[C@H](CC(C)C)NC(=O)c1ccc(C(=O)NC[C@@H]2COc3ccccc3O2)cc1-c1ccccc1C", "values": [{"measurement": "IC50", "setting": "[1]", "result": 88, "unit": "µM"}]}, {"compound": "COC(=O)[C@H](CC(C)C)NC(=O)c1ccc(C(=O)NC[C@@H]2COc3ccccc3O2)cc1-c1ccccc1OC", "values": [{"measurement": "IC50", "setting": "[1]", "result": 469, "unit": "µM"}]}, {"compound": "COC(=O)CNC(=O)c1ccc(C(=O)NC[C@@H]2COc3ccccc3O2)cc1-c1ccccc1C", "values": [{"measurement": "IC50", "setting": "[1]", "result": 89, "unit": "µM"}]}, {"compound": "COC(=O)[C@H](CC(C)C)NC(=O)c1ccc(C(=O)NC[C@H]2COc3ccccc3O2)cc1-c1ccccc1OC", "values": [{"measurement": "IC50", "setting": "[1]", "result": 185, "unit": "µM"}]}, {"compound": "COC(=O)[C@H](CCSC)NC(=O)c1ccc(C(=O)NC[C@@H]2COc3ccccc3O2)cc1-c1ccccc1OC", "values": [{"measurement": "IC50", "setting": "[1]", "result": 647, "unit": "µM"}]}, {"compound": "COC(=O)[C@H](CCSC)NC(=O)c1ccc(OC[C@H]2COc3ccccc3O2)cc1-c1ccccc1OC", "values": [{"measurement": "IC50", "setting": "[1]", "result": 230, "unit": "µM"}]}, {"compound": "COC(=O)CNC(=O)c1ccc(C(=O)NC[C@@H]2COc3ccccc3O2)cc1-c1ccccc1OC", "values": [{"measurement": "IC50", "setting": "[1]", "result": 76, "unit": "µM"}]}, {"compound": "COC(=O)CNC(=O)c1ccc(C(=O)NC[C@H]2COc3ccccc3O2)cc1-c1ccccc1OC", "values": [{"measurement": "IC50", "setting": "[1]", "result": 122, "unit": "µM"}]}, {"compound": "COC(=O)[C@H](CC(C)C)NC(=O)c1ccc(OC[C@H]2COc3ccccc3O2)cc1-c1ccccc1OC", "values": [{"measurement": "IC50", "setting": "[1]", "result": 32, "unit": "µM"}, {"measurement": "inhibition", "setting": "Homo sapiens [2]", "result": "inactive"}, {"measurement": "inhibition", "setting": "Homo sapiens [3]", "result": "inactive"}]}, {"compound": "COC(=O)CNC(=O)c1ccc(OC[C@H]2COc3ccccc3O2)cc1-c1ccccc1OC", "values": [{"measurement": "IC50", "setting": "[1]", "result": 71, "unit": "µM"}, {"measurement": "inhibition", "setting": "Homo sapiens [5]", "result": "inactive"}, {"measurement": "inhibition", "setting": "Homo sapiens [3]", "result": "inactive"}]}, {"compound": "COC(=O)[C@H](CCSC)NC(=O)c1ccc(OC[C@@H]2COc3ccccc3O2)cc1-c1ccccc1OC", "values": [{"measurement": "IC50", "setting": "[1]", "result": 204, "unit": "µM"}]}, {"compound": "COC(=O)CNC(=O)c1ccc(OC[C@H]2COc3ccccc3O2)cc1-c1ccccc1C", "values": [{"measurement": "IC50", "setting": "[1]", "result": 27, "unit": "µM"}, {"measurement": "inhibition", "setting": "Homo sapiens [3]", "result": 35, "unit": "%"}]}, {"compound": "COC(=O)[C@H](CC(C)C)NC(=O)c1ccc(OC[C@@H]2COc3ccccc3O2)cc1-c1ccccc1OC", "values": [{"measurement": "IC50", "setting": "[1]", "result": 17, "unit": "µM"}, {"measurement": "inhibition", "setting": "Homo sapiens [6]", "result": "inactive"}, {"measurement": "inhibition", "setting": "Homo sapiens [3]", "result": "inactive"}]}]}
